Experimental data: paper PMC3530405 (Journal of immunology (Baltimore, Md. : 1950), 2012)
Entries after “also recorded” stand apart in the source; their conditions may differ.

Assays:
Type in all cases: biochemical
ERAP2^K [1] = target: T1, ERAP2^K (Homo sapiens, UniProt Q6P179); assay: R-AMC hydrolysis / Michaelis-Menten analysis by ERAP2^K
ERAP2^N [2] = target: T2, ERAP2^N (Homo sapiens, UniProt Q6P179, K392N); assay: R-AMC hydrolysis / Michaelis-Menten analysis by ERAP2^N
ERAP2^N [3] = target: T2, ERAP2^N; assay: Trimming of […] by ERAP2 alleles; conditions: ERAP2^N vs ERAP2^K; MS (LTQ Orbitrap), <30% completion
ERAP2^N [4] = target: T2, ERAP2^N; assay: Inhibition of R-AMC hydrolysis by ERAP2^N; conditions: ERAP2^N vs ERAP2^K, Ki values only in Figure 7B
How it was run: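 His-tagged recombinant human ERAP2 (N392 or K392 form), baculovirus-expressed in Hi5 insect cells, Ni-NTA purified and thawed once before use. R-AMC hydrolysis was tracked against rising inhibitor concentrations by fluorescence (ex 380 nm, em 460 nm) over 5 min, with the slope taken as the rate.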

ERAP2^K [5] = target: T1, ERAP2^K; assay: Peptide trimming by ERAP2^K; conditions: for trimming rate relative to ERAP1: ERAP2^K compared to ERAP1
How it was run: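 20 μM peptide was incubated with 100 to 4,000ng (7.3 to 293.6nM) ERAP1 or recombinant ERAP2 at 37°C for 15 min to 1 hour in 50mM HEPES pH 7.0, 100mM NaCl. Reactions were stopped with 0.1% TFA, centrifuged, and run on C18 RP-HPLC (5–50% acetonitrile, A220). Initial rates were taken under <30% completion, and enzymes were compared in parallel. Products were identified by peptide controls and MS; epitope destruction was measured from accumulated smaller peptides.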

ERAP2^N [6] = target: T2, ERAP2^N; assay: Peptide trimming by ERAP2^N; conditions: 20 μM precursor; for trimming rates, comparison of alleles: ERAP2^N vs ERAP2^K, 37°C, pH 7.0
[7] = ERAP2^K, Michaelis-Menten analysis
[8] = precursor carrying N-terminal leucine

T2 sequence (Q6P179 whole entry K392N): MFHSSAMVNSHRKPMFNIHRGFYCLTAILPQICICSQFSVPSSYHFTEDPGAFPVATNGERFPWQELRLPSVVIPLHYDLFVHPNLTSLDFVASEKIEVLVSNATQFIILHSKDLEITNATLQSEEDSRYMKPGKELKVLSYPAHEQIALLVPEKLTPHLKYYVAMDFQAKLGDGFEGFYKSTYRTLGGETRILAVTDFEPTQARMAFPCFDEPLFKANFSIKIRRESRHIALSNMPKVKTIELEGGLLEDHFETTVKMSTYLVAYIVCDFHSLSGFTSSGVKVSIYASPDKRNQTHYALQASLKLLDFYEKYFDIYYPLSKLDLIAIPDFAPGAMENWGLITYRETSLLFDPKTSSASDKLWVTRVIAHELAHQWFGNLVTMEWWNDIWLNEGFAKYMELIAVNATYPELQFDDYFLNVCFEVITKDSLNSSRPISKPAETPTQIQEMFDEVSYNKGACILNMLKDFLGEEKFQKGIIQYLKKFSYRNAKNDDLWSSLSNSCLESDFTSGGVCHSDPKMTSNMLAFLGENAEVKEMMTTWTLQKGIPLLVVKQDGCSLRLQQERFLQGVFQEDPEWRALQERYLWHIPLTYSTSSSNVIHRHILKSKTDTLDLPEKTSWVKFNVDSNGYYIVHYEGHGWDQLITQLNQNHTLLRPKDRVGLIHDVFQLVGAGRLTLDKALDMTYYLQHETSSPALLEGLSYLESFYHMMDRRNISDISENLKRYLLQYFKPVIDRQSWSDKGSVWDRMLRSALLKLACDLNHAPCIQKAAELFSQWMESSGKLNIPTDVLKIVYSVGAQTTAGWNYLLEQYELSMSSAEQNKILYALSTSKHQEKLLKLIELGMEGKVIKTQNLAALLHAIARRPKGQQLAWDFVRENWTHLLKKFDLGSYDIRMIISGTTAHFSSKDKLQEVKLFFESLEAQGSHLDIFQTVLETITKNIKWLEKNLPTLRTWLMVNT
T1 sequence (Q6P179 whole entry): as the sequence (Q6P179 whole entry K392N) above, with N392K counted along it

Compound: Cc1cc(=O)oc2cc(NC(=O)[C@@H](N)CCCN=C(N)N)ccc12 [R-AMC, L-Arginyl-7-amido-4-methyl coumarin]
- lowering of kcat constant (ERAP2^K [1]; ERAP2^K vs ERAP2^N): about 18 fold
- Km (ERAP2^K [1]; [7]): 17 ± 5 µM
- kcat (ERAP2^K [1]; [7]): 5.8±0.4 ×10^−3 sec^−1
- rate of hydrolysis (ERAP2^K [1]; ERAP2^K, fluorescence ex 380 nm, em 460 nm, 5 min): 4.8±3 mmol/mol sec^−1
- change of substrate affinity between polymorphic states (ERAP2^K [1]; ERAP2^N vs ERAP2^K): less than 2 fold
- Km (ERAP2^N [2]; Michaelis-Menten analysis): 30 ± 9 µM
- kcat (ERAP2^N [2]; Michaelis-Menten analysis): 104±9 ×10^−3 sec^−1
- rate of hydrolysis (ERAP2^N [2]; fluorescence ex 380 nm, em 460 nm, 5 min): 78±1 mmol product/mol enzyme sec^−1

Compound: ASRHHAFSFR
- epitope generation rate, fold faster (ERAP2^N [3]): about 2 fold

Compound: Amastatin
- inhibition of the two ERAP2 alleles (ERAP2^N [4]): nearly identical

Compound: LSRHHAFSFR
- trimming rate relative to ERAP1 (ERAP2^K [5]; [8]): much less efficient

Compound: LSRYWAIRTR
- trimming rates, comparison of alleles (ERAP2^N [6]): drastically different
- epitope generation from precursor (ERAP2^K [5]; ERAP2^K, RP-HPLC, 20 μM peptide, 37°C, pH 7.0): essentially failing to produce detectable amounts of mature epitope; also recorded: absence of a visible epitope peak produced by ERAP2^K

Compound: RSRYWAIRTR
- trimming rates, comparison of alleles (ERAP2^N [6]): almost identical rates by both ERAP2 alleles; also recorded: essentially identical for both alleles

Compound: SRHHAFSFR
- all three enzymes: epitope generation vs destruction (ERAP2^K [5]; ERAP1, ERAP2^N and ERAP2^K, precursor carrying N-terminal leucine): generated the epitope faster than they destroyed it
- trimming rate relative to ERAP1 (ERAP2^K [5]; [8]): negligible compared to that of ERAP1

Compound: WLRRYLENGK
- trimming rate difference between alleles (ERAP2^N [6]; ERAP2^N versus ERAP2^K): 165 fold
